Results reported in ChEMBL document CHEMBL1122043, “A new class of nitrosoureas. 4. Synthesis and antitumor activity of disaccharide derivatives of 3,3-disubstituted 1-(2-chloroethyl)-1-nitrosoureas” (J Med Chem, 1982).

Assays:
[1] = […] required for antitumor activity against Ehrlich ascites carcinoma cells in […] mice.; type: functional, Mus musculus
[2] = Therapeutic index value for anti-L1210 activity.; details: mouse; for selectivity ratio: read-out: TI
In short: (§1)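 Mice were male BDF1 inoculated ip with 10^5 L1210 cells. Ip treatment began 24 h later. Therapeutic ratio = OD/ILS30. ILS30 is the daily dose giving a 30% increase in life-span over control. OD is the daily dose giving the maximum increase in life-span.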

[3] = Therapeutic index value for anti-Ehrlich activity.; details: mouse; for selectivity ratio: read-out: TI
In short: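 Ehrlich ascites cells (10^6) were inoculated ip into 5 female ICR mice. Ip dosing began 24 h later and was given once daily for 5 days. Therapeutic ratio = MTD/MED. MED is the minimum dose giving 100% inhibition of tumor growth. MTD is the maximum dose giving 100% inhibition without mouse deaths.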

L1210 [4] = assay: Antitumor activity against Leukemia L1210 cells in male BDF1 mice at the dose of 100 mg/kg/day x5 (i.p.) expressed as maximal increase in life-span; type: functional, Mus musculus; details: route intraperitoneal
In short: (§2)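 L1210 leukemia cells (10^5) given ip to male BDF1 mice. Ip dosing started 24 h after inoculation and was given once daily for 5 days. Life-span increase was calculated as ILS (%) = (T/C-1) × 100. Optimal dose was the daily dose giving the maximum increase in life-span.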

L1210 [5] = assay: Antitumor activity against Leukemia L1210 cells in male BDF1 mice at the dose of 200 mg/kg/day x5 (i.p.) expressed as maximal increase in life-span; type: functional, Mus musculus; details: route intraperitoneal; in short: as §2
L1210 [6] = assay: Antitumor activity against Leukemia L1210 cells in male BDF1 mice at the dose of 230 mg/kg/day x1 (i.p.) expressed as maximal increase in life-span; type: functional, Mus musculus; details: route intraperitoneal
In short: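 Male BDF1 mice (six or eight) received 10^5 L1210 cells ip. A single ip dose, in (mg/kg)/day × 1, was given 24 h after inoculation. ILS (%) = (T/C-1) × 100. The optimal dose was the dose giving the maximum increase in life-span.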

L1210 [7] = assay: Antitumor activity against Leukemia L1210 cells in BDF1 mice at the dose of 130 mg/kg/ day *5 (i.p.) expressed as maximal increase in life-span; type: functional, Mus musculus; details: route intraperitoneal; in the assay text read “25 mg/kg/ day” for “130 mg/kg/ day”; in short: as §2
L1210 [8] = assay: Antitumor activity against Leukemia L1210 cells in BDF1 mice at the dose of 50 mg/kg/day x5 (i.p.) expressed as maximal increase in life-span; type: functional, Mus musculus; details: route intraperitoneal; in short: as §2
L1210 [9] = assay: Antitumor activity against Leukemia L1210 cells in male BDF1 mice at the dose of 50 mg/kg/day x5 (i.p.) expressed as maximal increase in life-span; type: functional, Mus musculus; details: route intraperitoneal; in short: as §2
[10] = Therapeutic index value for anti L1210 activity; Inactive; in short: as §1
L1210 [11] = assay: Antitumor activity against Leukemia L1210 cells in male BDF1 mice at the dose of 400 mg/kg/day x5 (i.p.) expressed as maximal increase in life-span; type: functional, Mus musculus; details: route intraperitoneal; in short: as §2
L1210 [12] = assay: Antitumor activity against Leukemia L1210 cells in male BDF1 mice at the dose of 200 mg/kg/day x5 (ip) expressed as maximal increase in life-span; type: functional, Mus musculus; in short: as §2
[13] = Maximum tolerated dose required antitumor activity against Ehrlich ascites carcinoma cells in female ICR mice.
[14] = Minimum effective dose required for antitumor activity against Ehrlich ascites carcinoma cells in female ICR mice.
L1210 [15] = assay: Antitumor activity against Leukemia L1210 cells in male BDF1 mice at the dose of 25 mg/kg/day x5 (i.p.) expressed as maximal increase in life-span; type: functional, Mus musculus; details: route intraperitoneal
In short: (§3)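 Male BDF1 mice were inoculated ip with 10^5 L1210 leukemia cells. Drug was given ip once daily for 5 days, starting 24 h after inoculation. ILS (%) = (T/C-1) × 100. The recorded value is the ILS at the optimal dose, meaning the daily dose giving the maximum increase in life-span.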

L1210 [16] = assay: Antitumor activity against Leukemia L1210 cells in BDF1 mice at the dose of 50 mg/kg/day x 1 (i.p.), ILS30; details: route intraperitoneal
L1210 [17] = assay: Antitumor activity against Leukemia L1210 cells in male BDF1 mice at the dose of 6.25 mg/kg/day x5 (i.p.) expressed as maximal increase in life-span; type: functional, Mus musculus; details: route intraperitoneal; in short: as §2
L1210 [18] = assay: Antitumor activity against Leukemia L1210 cells in BDF1 mice at the dose of 6.25 mg/kg/day x 5 (ip), maximum increase in life-span; type: functional, Mus musculus; in short: as §3
L1210 [19] = assay: Antitumor activity against Leukemia L1210 cells in BDF1 mice at the dose of 25 mg/kg/day x1 (i.p.) expressed as maximal increase in life-span; details: route intraperitoneal
L1210 [20] = assay: Antitumor activity against Leukemia L1210 cells in BDF1 mice at the dose of 6.25 mg/kg/day x5 (i.p.) expressed as maximal increase in life-span; type: functional, Mus musculus; details: route intraperitoneal; in short: as §2
L1210 [21] = assay: Antitumor activity against Leukemia L1210 cells in BDF1 mice at the dose of 400 mg/kg/day x 5 (ip), maximum increase in life-span; type: functional, Mus musculus; in short: as §3

| Compound | MED [1] [mg kg-1 5day-1] | selectivity ratio [2] | selectivity ratio [3] | ILS30 (L1210 [4]) | other results |
| --- | --- | --- | --- | --- | --- |
| O=NN(CCCl)C(=O)N(CC1CC1)C1OC(CO)C(OC2OC(CO)C(O)C(O)C2O)C(O)C1O (stereo unspecified) | 1.56 | 28.6 | 64 | 3.5 | – |
| C=C(C)CN(C(=O)N(CCCl)N=O)C1OC(CO)C(OC2OC(CO)C(O)C(O)C2O)C(O)C1O (stereo unspecified) | 1.56 | 62.5 | 128 | – | ILS30 (L1210 [5]): 3.2 |
| O=NN(CCCl)C(=O)N(Cc1ccc(Cl)cc1)C1OC(CO)C(OC2OC(CO)C(O)C(O)C2O)C(O)C1O (stereo unspecified) | 1.56 | 10 | 128 | – | ILS30 (L1210 [5]): 20 |
| C=CCN(C(=O)N(CCCl)N=O)C1OC(CO)C(OC2OC(CO)C(O)C(O)C2O)C(O)C1O (stereo unspecified) | 1.56 | 50 | 64 | 2 | – |
| O=NN(CCCl)C(=O)N(CC1CCCCC1)C1OC(CO)C(OC2OC(CO)C(O)C(O)C2O)C(O)C1O (stereo unspecified) | 3.12 | 12.5 | 32 | 8 | – |
| CC(C)CN(C(=O)N(CCCl)N=O)C1OC(CO)C(O)C(O)C1O (stereo unspecified) | – | 50 | – | – | ILS30 (L1210 [6]): 2.6; TI [2]: 34.2; ILS30 (L1210 [7]): 0.73; ILS30 (L1210 [8]): 1 |
| CCOCCN(C(=O)N(CCCl)N=O)C1OC(CO)C(OC2OC(CO)C(O)C(O)C2O)C(O)C1O (stereo unspecified) | 3.12 | 37 | 64 | 2.7 | – |
| CCCCCCN(C(=O)N(CCCl)N=O)C1OC(CO)C(OC2OC(CO)C(O)C(O)C2O)C(O)C1O (stereo unspecified) | – | 3.6 | 32 | – | ILS30 (L1210 [9]): 14 |
| CC(C)CN(C(=O)N(CCCl)N=O)C1OC(CO)C(OC2OC(CO)C(O)C(O)C2O)C(O)C1O (stereo in doubt; 37) | – | – | – | 1.2 | ILS30 (L1210 [6]): 7.3; TI [3]: 256 |
| CCCCN(C(=O)N(CCCl)N=O)C1OC(CO)C(OC2OC(CO)C(O)C(O)C2O)C(O)C1O (stereo unspecified) | 6.25 | 22.2 | 32 | 4.5 | – |
| CCCCCCCCCCCCCCCCN(C(=O)N(CCCl)N=O)C1OC(CO)C(OC2OC(CO)C(O)C(O)C2O)C(O)C1O (stereo unspecified) | – | – | 32 | – | TI [10]: Not Active |
| CC(C)CN(C(=O)N(CCCl)N=O)C1OC(COC2OC(CO)C(O)C(O)C2O)C(O)C(O)C1O (stereo unspecified) | – | 1.1 | 1 | – | ILS30 (L1210 [11]): 350 |
| COCCN(C(=O)N(CCCl)N=O)C1OC(CO)C(OC2OC(CO)C(O)C(O)C2O)C(O)C1O (stereo unspecified) | 3.12 | 11.8 | 64 | – | ILS30 (L1210 [5]): 17 |
| CC(C)CN(C(=O)N(CCCl)N=O)C1OC(CO)C(OC2OC(CO)C(O)C(O)C2O)C(O)C1O (stereo in doubt; 63) | 100 | – | – | – | TI [2]: 1.3; TI [3]: 2; ILS30 (L1210 [12]): 160 |
| CCCCCN(C(=O)N(CCCl)N=O)C1OC(CO)C(OC2OC(CO)C(O)C(O)C2O)C(O)C1O (stereo unspecified) | 3.12 | 28.6 | 64 | 3.5 | – |
| Cc1ncc(CNC(=O)N(CCCl)N=O)c(N)n1 [NIMUSTINE] | – | 9.3 | 8 | – | MTD [13]: 25 mg kg-1 5day-1; MED [14]: 3.12 mg kg-1 5day-1; ILS30 (L1210 [15]): 2.9 |
| CCC(C)N(C(=O)N(CCCl)N=O)C1OC(CO)C(OC2OC(CO)C(O)C(O)C2O)C(O)C1O (stereo unspecified) | 1.56 | 66.7 | 128 | 1.5 | – |
| C=CCCN(C(=O)N(CCCl)N=O)C1OC(CO)C(OC2OC(CO)C(O)C(O)C2O)C(O)C1O (stereo unspecified) | 1.56 | 64.5 | 128 | – | ILS30 (L1210 [5]): 3.1 |
| O=NN(CCCl)C(=O)N(CC1CCCO1)C1OC(CO)C(OC2OC(CO)C(O)C(O)C2O)C(O)C1O (stereo unspecified) | 3.12 | 33.3 | 64 | – | ILS30 (L1210 [5]): 6 |
| O=NN(CCCl)C(=O)NC1CCCCC1 [LOMUSTINE] | – | 5.1 | 4 | – | ILS30 (L1210 [16]): 9.3 mg/kg; MTD [13]: 50 mg kg-1 5day-1; MED [14]: 12.5 mg kg-1 5day-1; ILS30 (L1210 [15]): 4.9 |
| CN(C(=O)N(CCCl)N=O)C1OC(CO)C(OC2OC(CO)C(O)C(O)C2O)C(O)C1O (stereo unspecified) | – | 11.4 | 32 | 8.8 | – |
| O=NN(CCCl)C(=O)N[C@@H]1O[C@H](CO)[C@@H](O)[C@H](O)[C@H]1O | – | 7.8 | 32 | – | MTD [13]: 12.5 mg kg-1 5day-1; ILS30 (L1210 [17]): 0.8; ILS max (L1210 [18]): >198.6%; ILS30 (L1210 [19]): 1.1; ILS30 (L1210 [20]): 0.8; MED [14]: 0.39 mg kg-1 5day-1 |
| CCCN(C(=O)N(CCCl)N=O)C1OC(CO)C(OC2OC(CO)C(O)C(O)C2O)C(O)C1O (stereo unspecified) | – | 20.4 | 64 | 4.9 | – |
| CC(=O)OCC1OC(N(CC(C)C)C(=O)N(CCCl)N=O)C(OC(C)=O)C(OC(C)=O)C1COCC1OC(COC(C)=O)C(OC(C)=O)C(OC(C)=O)C1OC(C)=O (stereo unspecified) | – | – | – | – | ILS max (L1210 [21]): 18% |
| COCCCN(C(=O)N(CCCl)N=O)C1OC(CO)C(OC2OC(CO)C(O)C(O)C2O)C(O)C1O (stereo unspecified) | 3.12 | 26.7 | 64 | – | ILS30 (L1210 [5]): 7.5 |
| CC(C)N(C(=O)N(CCCl)N=O)C1OC(CO)C(OC2OC(CO)C(O)C(O)C2O)C(O)C1O (stereo unspecified) | – | 18.5 | 32 | 5.4 | – |
